The source made the active and inactive calls. No cut-off for these calls is given here. Where a SMILES comes first, the peptide text is derived from it. The star is where a group is joined. Propyl(2R-PamO,3-PamO) = CCCCCCCCCCCCCCCC(=O)OC[C@H](C*)OC(=O)CCCCCCCCCCCCCCC; X1 = CCCCCCCCCCCCCCCC(=O)OC[C@@H](C*)OC(=O)CCCCCCCCCCCCCCC; Palmitoyl = CCCCCCCCCCCCCCCC(=O)*
What was measured:
[1] = Drug uptake in H-2b harboring B6 mouse DC at 1 uM after 15 mins by confocal microscopic analysis; type: ADME; settings: in vitro, 0.25 h
Summary of the method: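 Dendritic cells were exposed to conjugate for 15 min. Uptake and intracellular localisation were imaged by confocal laser scanning microscopy. Images are representative of multiple cells in at least 3 experiments.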

[2] = target: Toll-like receptor 2 (Homo sapiens) (UniProt O60603); experiment: Agonist activity at human TLR2 expressed in HEK cells assessed as increase in IL-8 production at 100 ng/ml incubated for 24 hrs by ELISA; type: cell-based; settings: HEK293
Summary of the method: (§1)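 HEK cells transfected with human TLR2 were incubated 24 h with conjugates at 100–25 nM, or with Pam₃CysSK₄ at 100 ng/mL. Receptor activation was read as IL-8 produced in the assay. Error bars are SD.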

[3] = target: Toll-like receptor 2 (Mus musculus) (UniProt Q9QUN7); experiment: Agonist activity at TLR2 in H-2b harboring B6 mouse DC assessed as cell maturation by measuring increase in IL-12 p40 production at 0.0625 to 1 uM incubated for 48 hrs by sandwich ELISA
Summary of the method: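 Supernatants were harvested and IL-12 secretion measured by ELISA. Data shown are one representative of three independent experiments.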

[4] = Aqueous solubility of compound; type: physicochemical; settings: buffer
[5] = target: Toll-like receptor 2 (Homo sapiens) (UniProt O60603); experiment: Agonist activity at human TLR2 expressed in HEK cells assessed as increase in IL-8 production at 25 to 100 nM incubated for 24 hrs by ELISA; type: cell-based; settings: HEK293; summary of the method: as §1
[6] = target: Toll-like receptor 4 (Homo sapiens) (UniProt O00206); experiment: Agonist activity at human TLR4 expressed in HEK cells assessed as increase in IL-8 production at 25 to 100 nM incubated for 24 hrs by ELISA; type: cell-based; settings: HEK293
Toll-like receptor 4 (Homo sapiens), sequence (O00206 whole entry): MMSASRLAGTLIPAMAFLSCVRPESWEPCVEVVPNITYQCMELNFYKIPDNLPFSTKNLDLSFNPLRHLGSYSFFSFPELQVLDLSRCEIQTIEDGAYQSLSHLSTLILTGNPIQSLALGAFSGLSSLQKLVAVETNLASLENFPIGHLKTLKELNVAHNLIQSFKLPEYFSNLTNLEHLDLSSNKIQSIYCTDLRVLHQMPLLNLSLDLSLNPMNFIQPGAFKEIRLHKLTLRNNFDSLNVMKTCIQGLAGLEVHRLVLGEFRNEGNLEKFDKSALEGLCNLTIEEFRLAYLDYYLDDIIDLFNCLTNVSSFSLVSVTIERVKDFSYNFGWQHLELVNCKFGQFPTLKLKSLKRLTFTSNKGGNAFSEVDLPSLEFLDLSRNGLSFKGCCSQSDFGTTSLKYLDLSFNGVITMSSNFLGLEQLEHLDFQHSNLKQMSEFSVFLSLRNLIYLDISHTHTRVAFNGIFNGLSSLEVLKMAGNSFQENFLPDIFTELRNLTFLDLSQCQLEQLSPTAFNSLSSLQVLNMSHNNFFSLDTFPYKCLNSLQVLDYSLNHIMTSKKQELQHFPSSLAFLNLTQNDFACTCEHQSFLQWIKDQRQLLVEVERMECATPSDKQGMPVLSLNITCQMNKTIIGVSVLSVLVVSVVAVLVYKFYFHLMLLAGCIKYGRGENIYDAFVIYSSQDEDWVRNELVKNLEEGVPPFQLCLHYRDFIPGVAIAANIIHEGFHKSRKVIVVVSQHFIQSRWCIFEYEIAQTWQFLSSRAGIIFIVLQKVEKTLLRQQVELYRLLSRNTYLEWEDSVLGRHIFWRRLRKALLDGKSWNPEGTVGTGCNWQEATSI

Toll-like receptor 2 (Homo sapiens), sequence (O60603 whole entry): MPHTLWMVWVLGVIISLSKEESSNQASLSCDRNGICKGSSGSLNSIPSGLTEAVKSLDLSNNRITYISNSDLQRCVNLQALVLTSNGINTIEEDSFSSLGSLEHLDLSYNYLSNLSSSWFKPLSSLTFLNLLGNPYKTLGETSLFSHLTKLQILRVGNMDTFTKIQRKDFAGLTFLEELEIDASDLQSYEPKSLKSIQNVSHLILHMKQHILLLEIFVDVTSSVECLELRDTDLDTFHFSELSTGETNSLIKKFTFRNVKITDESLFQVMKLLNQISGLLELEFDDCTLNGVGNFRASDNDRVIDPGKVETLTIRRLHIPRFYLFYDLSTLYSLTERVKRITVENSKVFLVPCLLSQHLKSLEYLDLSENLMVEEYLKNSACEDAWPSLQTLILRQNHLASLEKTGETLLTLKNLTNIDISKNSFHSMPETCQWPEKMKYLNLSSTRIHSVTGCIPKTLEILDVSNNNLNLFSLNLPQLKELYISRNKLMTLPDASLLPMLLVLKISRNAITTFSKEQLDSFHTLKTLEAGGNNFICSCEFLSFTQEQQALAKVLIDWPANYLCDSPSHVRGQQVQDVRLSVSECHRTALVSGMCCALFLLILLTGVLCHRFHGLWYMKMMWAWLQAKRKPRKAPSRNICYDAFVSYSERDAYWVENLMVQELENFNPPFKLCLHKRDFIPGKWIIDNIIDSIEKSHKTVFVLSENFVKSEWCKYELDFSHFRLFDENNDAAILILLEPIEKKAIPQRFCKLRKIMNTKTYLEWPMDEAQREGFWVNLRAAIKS
Toll-like receptor 2 (Mus musculus), sequence (Q9QUN7 whole entry): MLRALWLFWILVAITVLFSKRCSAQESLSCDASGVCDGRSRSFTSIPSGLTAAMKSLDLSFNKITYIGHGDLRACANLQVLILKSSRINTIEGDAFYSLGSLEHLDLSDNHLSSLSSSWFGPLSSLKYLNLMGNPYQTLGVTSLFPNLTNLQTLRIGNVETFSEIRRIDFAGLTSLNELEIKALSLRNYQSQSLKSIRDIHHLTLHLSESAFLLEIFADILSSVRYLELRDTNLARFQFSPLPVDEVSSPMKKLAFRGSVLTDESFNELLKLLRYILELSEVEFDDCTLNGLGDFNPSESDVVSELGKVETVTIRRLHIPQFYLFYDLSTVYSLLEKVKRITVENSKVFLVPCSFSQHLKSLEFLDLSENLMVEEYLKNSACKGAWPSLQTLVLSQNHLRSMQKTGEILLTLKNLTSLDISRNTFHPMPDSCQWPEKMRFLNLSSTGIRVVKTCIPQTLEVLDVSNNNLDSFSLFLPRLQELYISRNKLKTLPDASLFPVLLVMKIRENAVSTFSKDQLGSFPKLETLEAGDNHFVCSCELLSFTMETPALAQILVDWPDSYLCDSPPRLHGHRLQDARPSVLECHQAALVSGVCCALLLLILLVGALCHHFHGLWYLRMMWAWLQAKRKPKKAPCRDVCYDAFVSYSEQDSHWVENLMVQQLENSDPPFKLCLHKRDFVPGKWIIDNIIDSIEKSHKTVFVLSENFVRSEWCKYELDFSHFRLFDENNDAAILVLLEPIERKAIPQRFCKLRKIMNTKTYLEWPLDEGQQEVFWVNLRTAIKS

Drug uptake [1]	Activity [2]	Activity [3]	solubility [4]	Activity [5]	Activity [6]	SMILES
Active						CCCCCCCCCCCCCCCC(=O)N[C@@H](CSC[C@@H](COC(=O)CCCCCCCCCCCCCCC)OC(=O)CCCCCCCCCCCCCCC)C(=O)N[C@@H](CO)C(=O)N[C@@H](CCCCN)C(=O)N[C@@H](CCCCN)C(=O)N[C@@H](CCCCN)C(=O)N[C@@H](CCCCN)C(=O)N[C@@H](CC(=O)O)C(=O)N[C@@H](CCC(=O)O)C(=O)N[C@H](C(=O)N[C@@H](CO)C(=O)NCC(=O)N[C@@H](CC(C)C)C(=O)N[C@@H](CCC(=O)O)C(=O)N[C@@H](CCC(N)=O)C(=O)N[C@@H](CC(C)C)C(=O)N[C@@H](CCC(=O)O)C(=O)N[C@@H](CO)C(=O)N[C@H](C(=O)N[C@H](C(=O)N[C@@H](CC(N)=O)C(=O)N[C@@H](Cc1ccccc1)C(=O)N[C@@H](CCC(=O)O)C(=O)N[C@@H](CCCCn1nnc2c1CC[C@H]1[C@@H](CC2)[C@H]1COC(=O)NCCOCCOCCNC(=O)CCCC[N+]1=C(/C=C/C=C/C=C2\N(C)c3ccccc3C2(C)C)C(C)(C)c2ccccc21)C(=O)N[C@@H](CC(C)C)C(=O)O)[C@@H](C)CC)[C@@H](C)CC)C(C)C
	Active					CCCCCCCCCCCCCCCC(=O)N[C@@H](CSC[C@@H](COC(=O)CCCCCCCCCCCCCCC)OC(=O)CCCCCCCCCCCCCCC)C(=O)N[C@@H](CO)C(=O)N[C@@H](CCCCN)C(=O)N[C@@H](CCCCN)C(=O)N[C@@H](CCCCN)C(=O)N[C@@H](CCCCN)C(=O)O (Palmitoyl-C(Propyl(2R-PamO,3-PamO))SKKKK-OH)
		inactive	Insoluble			CCCCCCCCCCCCCCCC(=O)N[C@H](CSC[C@@H](COC(=O)CCCCCCCCCCCCCCC)OC(=O)CCCCCCCCCCCCCCC)C(=O)N[C@H](CO)C(=O)N[C@H](CCCCN)C(=O)N[C@H](CCCCN)C(=O)N[C@H](CCCCN)C(=O)N[C@H](CCCCN)C(=O)N[C@H](CC(=O)O)C(=O)N[C@H](CCC(=O)O)C(=O)N[C@@H](C(=O)N[C@H](CO)C(=O)NCC(=O)N[C@H](CC(C)C)C(=O)N[C@H](CCC(=O)O)C(=O)N[C@H](CCC(N)=O)C(=O)N[C@H](CC(C)C)C(=O)N[C@H](CCC(=O)O)C(=O)N[C@H](CO)C(=O)N[C@@H](C(=O)N[C@@H](C(=O)N[C@H](CC(N)=O)C(=O)N[C@H](Cc1ccccc1)C(=O)N[C@@H](CCC(=O)O)C(=O)N[C@H](CCCCn1nnc2c1CC[C@@H]1[C@H](CC2)[C@@H]1COC(=O)NCCOCCOCCNC(=O)c1ccc(-c2c3ccc(=[N+](C)C)cc-3oc3cc(N(C)C)ccc23)c(C(=O)[O-])c1)C(=O)N[C@@H](CC(C)C)C(=O)O)[C@@H](C)CC)[C@@H](C)CC)C(C)C
		Active	Insoluble			CCCCCCCCCCCCCCCC(=O)N[C@H](CSC[C@H](COC(=O)CCCCCCCCCCCCCCC)OC(=O)CCCCCCCCCCCCCCC)C(=O)N[C@H](CO)C(=O)N[C@H](CCCCN)C(=O)N[C@H](CCCCN)C(=O)N[C@H](CCCCN)C(=O)N[C@H](CCCCN)C(=O)N[C@H](CC(=O)O)C(=O)N[C@H](CCC(=O)O)C(=O)N[C@@H](C(=O)N[C@H](CO)C(=O)NCC(=O)N[C@H](CC(C)C)C(=O)N[C@H](CCC(=O)O)C(=O)N[C@H](CCC(N)=O)C(=O)N[C@H](CC(C)C)C(=O)N[C@H](CCC(=O)O)C(=O)N[C@H](CO)C(=O)N[C@@H](C(=O)N[C@@H](C(=O)N[C@H](CC(N)=O)C(=O)N[C@H](Cc1ccccc1)C(=O)N[C@@H](CCC(=O)O)C(=O)N[C@H](CCCCn1nnc2c1CC[C@@H]1[C@H](CC2)[C@@H]1COC(=O)NCCOCCOCCNC(=O)c1ccc(-c2c3ccc(=[N+](C)C)cc-3oc3cc(N(C)C)ccc23)c(C(=O)[O-])c1)C(=O)N[C@@H](CC(C)C)C(=O)O)[C@@H](C)CC)[C@@H](C)CC)C(C)C
		inactive		inactive	inactive	CCCCCCCCCCCCCCCC(=O)N[C@@H](CSC[C@H](COC(=O)CCCCCCCCCCCCCCC)OC(=O)CCCCCCCCCCCCCCC)C(=O)N[C@@H](CO)C(=O)N[C@@H](CCCCN)C(=O)N[C@@H](CCCCN)C(=O)N[C@@H](CCCCN)C(=O)N[C@@H](CCCCN)C(=O)N[C@@H](CC(=O)O)C(=O)N[C@@H](CCC(=O)O)C(=O)N[C@H](C(=O)N[C@@H](CO)C(=O)NCC(=O)N[C@@H](CC(C)C)C(=O)N[C@@H](CCC(=O)O)C(=O)N[C@@H](CCC(N)=O)C(=O)N[C@@H](CC(C)C)C(=O)N[C@@H](CCC(=O)O)C(=O)N[C@@H](CO)C(=O)N[C@H](C(=O)N[C@H](C(=O)N[C@@H](CC(N)=O)C(=O)N[C@@H](Cc1ccccc1)C(=O)N[C@@H](CCC(=O)O)C(=O)N[C@@H](CCCCN)C(=O)N[C@@H](CC(C)C)C(=O)O)[C@@H](C)CC)[C@@H](C)CC)C(C)C (Palmitoyl-C(X1)SKKKKDEVSGLEQLESIINFEKL-OH)
		inactive		inactive	inactive	CCCCCCCCCCCCCCCC(=O)N[C@@H](CSC[C@H](COC(=O)CCCCCCCCCCCCCCC)OC(=O)CCCCCCCCCCCCCCC)C(=O)N[C@@H](CO)C(=O)N[C@@H](CCCCN)C(=O)N[C@@H](CCCCN)C(=O)N[C@@H](CCCCN)C(=O)N[C@@H](CCCCN)C(=O)N[C@@H](CC(=O)O)C(=O)N[C@@H](CCC(=O)O)C(=O)N[C@H](C(=O)N[C@@H](CO)C(=O)NCC(=O)N[C@@H](CC(C)C)C(=O)N[C@@H](CCC(=O)O)C(=O)N[C@@H](CCC(N)=O)C(=O)N[C@@H](CC(C)C)C(=O)N[C@@H](CCC(=O)O)C(=O)N[C@@H](CO)C(=O)N[C@H](C(=O)N[C@H](C(=O)N[C@@H](CC(N)=O)C(=O)N[C@@H](Cc1ccccc1)C(=O)N[C@H](CCC(=O)O)C(=O)N[C@@H](CCCCn1nnc2c1CC[C@H]1[C@@H](CC2)[C@H]1COC(=O)NCCOCCOCCNC(=O)CCCC[N+]1=C(/C=C/C=C/C=C2\N(C)c3ccccc3C2(C)C)C(C)(C)c2ccccc21)C(=O)N[C@H](CC(C)C)C(=O)O)[C@H](C)CC)[C@H](C)CC)C(C)C
		Active		Active	inactive	CCCCCCCCCCCCCCCC(=O)N[C@@H](CSC[C@@H](COC(=O)CCCCCCCCCCCCCCC)OC(=O)CCCCCCCCCCCCCCC)C(=O)N[C@@H](CO)C(=O)N[C@@H](CCCCN)C(=O)N[C@@H](CCCCN)C(=O)N[C@@H](CCCCN)C(=O)N[C@@H](CCCCN)C(=O)N[C@@H](CC(=O)O)C(=O)N[C@@H](CCC(=O)O)C(=O)N[C@H](C(=O)N[C@@H](CO)C(=O)NCC(=O)N[C@@H](CC(C)C)C(=O)N[C@@H](CCC(=O)O)C(=O)N[C@@H](CCC(N)=O)C(=O)N[C@@H](CC(C)C)C(=O)N[C@@H](CCC(=O)O)C(=O)N[C@@H](CO)C(=O)N[C@H](C(=O)N[C@H](C(=O)N[C@@H](CC(N)=O)C(=O)N[C@@H](Cc1ccccc1)C(=O)N[C@@H](CCC(=O)O)C(=O)N[C@@H](CCCCN)C(=O)N[C@@H](CC(C)C)C(=O)O)[C@@H](C)CC)[C@@H](C)CC)C(C)C (Palmitoyl-C(Propyl(2R-PamO,3-PamO))SKKKKDEVSGLEQLESIINFEKL-OH)
Active						CCCCCCCCCCCCCCCC(=O)N[C@@H](CSC[C@H](COC(=O)CCCCCCCCCCCCCCC)OC(=O)CCCCCCCCCCCCCCC)C(=O)N[C@@H](CO)C(=O)N[C@@H](CCCCN)C(=O)N[C@@H](CCCCN)C(=O)N[C@@H](CCCCN)C(=O)N[C@@H](CCCCN)C(=O)N[C@@H](CC(=O)O)C(=O)N[C@@H](CCC(=O)O)C(=O)N[C@H](C(=O)N[C@@H](CO)C(=O)NCC(=O)N[C@@H](CC(C)C)C(=O)N[C@@H](CCC(=O)O)C(=O)N[C@@H](CCC(N)=O)C(=O)N[C@@H](CC(C)C)C(=O)N[C@@H](CCC(=O)O)C(=O)N[C@@H](CO)C(=O)N[C@H](C(=O)N[C@H](C(=O)N[C@@H](CC(N)=O)C(=O)N[C@@H](Cc1ccccc1)C(=O)N[C@@H](CCC(=O)O)C(=O)N[C@@H](CCCCn1nnc2c1CC[C@H]1[C@@H](CC2)[C@H]1COC(=O)NCCOCCOCCNC(=O)CCCC[N+]1=C(/C=C/C=C/C=C2\N(C)c3ccccc3C2(C)C)C(C)(C)c2ccccc21)C(=O)N[C@@H](CC(C)C)C(=O)O)[C@@H](C)CC)[C@@H](C)CC)C(C)C
		Active		Active	inactive	CCCCCCCCCCCCCCCC(=O)N[C@@H](CSC[C@@H](COC(=O)CCCCCCCCCCCCCCC)OC(=O)CCCCCCCCCCCCCCC)C(=O)N[C@@H](CO)C(=O)N[C@@H](CCCCN)C(=O)N[C@@H](CCCCN)C(=O)N[C@@H](CCCCN)C(=O)N[C@@H](CCCCN)C(=O)N[C@@H](CC(=O)O)C(=O)N[C@@H](CCC(=O)O)C(=O)N[C@H](C(=O)N[C@@H](CO)C(=O)NCC(=O)N[C@@H](CC(C)C)C(=O)N[C@@H](CCC(=O)O)C(=O)N[C@@H](CCC(N)=O)C(=O)N[C@@H](CC(C)C)C(=O)N[C@@H](CCC(=O)O)C(=O)N[C@@H](CO)C(=O)N[C@H](C(=O)N[C@H](C(=O)N[C@@H](CC(N)=O)C(=O)N[C@@H](Cc1ccccc1)C(=O)N[C@H](CCC(=O)O)C(=O)N[C@@H](CCCCn1nnc2c1CC[C@H]1[C@@H](CC2)[C@H]1COC(=O)NCCOCCOCCNC(=O)CCCC[N+]1=C(/C=C/C=C/C=C2\N(C)c3ccccc3C2(C)C)C(C)(C)c2ccccc21)C(=O)N[C@H](CC(C)C)C(=O)O)[C@H](C)CC)[C@H](C)CC)C(C)C

From ChEMBL document CHEMBL3817818, “Synthesis and evaluation of fluorescent Pam3Cys peptide conjugates” (Bioorg Med Chem Lett, 2016)
